Measured values from PMC7119000 (Phytomedicine, 2013).
Read-outs that look alike come from different tables or passages of the source. One block for each molecule: values may come before it.

Assays:
[1] = In vitro Caco-2 cell monolayer transport, apical-to-basolateral; assay type: in vitro ADME, human; conditions: human, Caco-2
How it was run: (§1)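 Caco-2 cells grown in high-glucose DMEM with 10% FBS and 1% nonessential amino acids at 37 °C, 5% CO2. Seeded at 1.0 × 10^5 cells/cm2 on 4.2 cm2 inserts. Monolayers with TEER >250 Ω cm2 were HBSS-washed and preincubated 1 h at 37 °C. Compound was loaded apically, with samples taken at 0–4 h. Analysed by UPLC–MS/MS; Papp = (dQ/dt)/(A × C0).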

Caco-2 cell monolayers [2] = test: as above; assay type: in vitro ADME, human; conditions: for Apically loaded amount retained on the apical side: Caco-2 cell transport, authors' unpublished data
How it was run: as §1

[3] = assay type: in vivo, rat; conditions: for AUC(0-t) / Cmax / Tmax: male, SD, rat, plasma, po
Caco-2 cell monolayers [4] = conditions: flavonoids glucosides; ref the previous report; cited from earlier work

Apically loaded amount retained on the apical side (Caco-2 cell monolayers [2]): about 100%
SMILES: O=c1cc(-c2ccc(O)c(O)c2)oc2cc(O[C@@H]3O[C@H](CO)[C@@H](O)[C@H](O)[C@H]3O)cc(O)c12 [Galuteolin]
Absorption into Caco-2 cell (Caco-2 cell monolayers [4]): cannot be well absorbed

Apically loaded amount retained on the apical side (Caco-2 cell monolayers [2]): about 100%
SMILES: C[C@@H]1O[C@@H](OC[C@H]2O[C@@H](Oc3c(-c4ccc(O)c(O)c4)oc4cc(O)cc(O)c4c3=O)[C@H](O)[C@@H](O)[C@@H]2O)[C@H](O)[C@H](O)[C@H]1O [Rutin]
Absorption into Caco-2 cell (Caco-2 cell monolayers [4]): cannot be well absorbed

The remaining lines, values behind:

SMILES: O=C(/C=C/c1ccc(O)c(O)c1)O[C@@H]1C[C@](O)(C(=O)O)C[C@@H](O)[C@H]1O [Chlorogenic acid]
Papp A→B at 4 h [1]: 19 ± 3.35 ×10⁻⁶ cm/s | Papp-value increased to, compared to control (Caco-2 cell monolayers [2]; with addition of 0.1% (w/v) of COS): 9800% | AUC(0-t) ([3]; 25 mg/kg): 658 ng·h/mL | Cmax ([3]; 25 mg/kg): 284 ± 76.8 ng/mL | Tmax ([3]; 25 mg/kg): 13.8 min | AUC(0-t) ([3]; 10 ml/kg): 541 ng·h/mL | Cmax ([3]; 10 ml/kg): 236 ± 61.2 ng/mL | Tmax ([3]; 10 ml/kg): 30 min | AUC increased to, compared to control ([3]; with COS 25 mg/kg, rats, oral): 122%

SMILES: O=c1c(O[C@@H]2O[C@H](CO)[C@H](O)[C@H](O)[C@H]2O)c(-c2ccc(O)c(O)c2)oc2cc(O)cc(O)c12 [Hyperoside]
Absorption into Caco-2 cell (Caco-2 cell monolayers [4]): cannot be well absorbed

SMILES: O=c1cc(-c2ccc(O)c(O)c2)oc2cc(O[C@@H]3O[C@H](CO)[C@H](O)[C@H](O)[C@H]3O)cc(O)c12 [Luteolin-7-o--β-D-galactoside]
Absorption into Caco-2 cell (Caco-2 cell monolayers [4]): cannot be well absorbed

SMILES: O=c1c(O[C@@H]2O[C@H](CO)[C@H](O)[C@H](O)[C@H]2O)c(-c2ccc(O)c(O)c2)oc2cc(O)cc(O)c12 [hyperin]
Apically loaded amount retained on the apical side (Caco-2 cell monolayers [2]): about 100%
